In ChEMBL document CHEMBL1150607, “Ancistrocongolines A-D, new naphthylisoquinoline alkaloids from ancistrocladus congolensis” (J Nat Prod, 2002) one finds IC50 data, which are given here for seven compounds.

Data set [1] can be described thus: Cytotoxicity against rat L6 cells after 72 hrs by alamar blue assay. The data set is classed as cell-based. The settings on record: […]. In a few lines: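 L-6 cells in RPMI 1640 with 10% FBS exposed to serial drug dilutions, protocol closely following the T. b. rhodesiense assay; viability read with Alamar Blue, expressed as IC50.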
(In general: The colour change of resazurin is a common sign of viable cells or microbes.)

The next data set relates to Plasmodium falciparum. Kind of data set: Antimalarial activity against Plasmodium falciparum K1 in human erythrocytes after 48 hrs by [3H]hypoxanthine uptake. The class given is functional, organism-based. In a few lines: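 Infected human red cells with chloroquine/pyrimethamine-resistant K1 strain exposed to serial dilutions 48 h, 37 °C, reduced O2/elevated CO2; [³H]-hypoxanthine then added, 24 h further incubation, harvested on glass fibre filters, scintillation counted. IC50 from sigmoidal inhibition curve; duplicate, repeated at least once.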

Data set [2] has as its system Trypanosoma brucei rhodesiense. Kind of data set: Antitrypanosomal activity against Trypanosoma brucei rhodesiense after 72 hrs by alamar blue assay. The data set is classed as functional, organism-based. In short, it runs like this:
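STIB 900 trypanosomes in Minimum Essential Medium with 2-mercaptoethanol and 15% heat-inactivated horse serum, serial drug dilutions, 72 h at 37 °C, 5% CO2; Alamar Blue added, 2–4 h more, fluorescence read ex 530/em 590 nm. Signal expressed as percent of control; IC50 determined.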

The subject of the next data set is Trypanosoma cruzi. Kind of data set: Antitrypanosomal activity against Trypanosoma cruzi Tulahuen strain C2C4 containing galactosidase gene in rat L6 cells after 4 days. The data set is classed as functional, organism-based. The settings on record: L6, 96 h. In a few lines:
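L-6 cells seeded 2000/well in RPMI 1640, 10% FBS, 2 mM L-glutamine; after 24 h, 5000 Lac Z trypomastigotes added with serial drug dilutions, 4 days at 37 °C, 5% CO2. CPRG/Nonidet substrate added, colour read at 540 nm after 2–4 h; IC50 from sigmoidal inhibition curve.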

For another data set, the system named is Leishmania donovani. Nature of the data set: Antileishmanial activity against Leishmania donovani. The class given is functional, organism-based.

Values after ≈ are worked out from the molar mass of the structure shown. Bounds are passed on as bounds.

As to `COc1cc(C)cc2c(-c3c(O)cc(O)c4c3C[C@@H](C)N(C)[C@@H]4C)ccc(O)c12` [ANCISTROCONGOLINE A], in data set [1], the IC50 at 72 h is 90 mg/L (≈ 229 µM). Besides, the IC50 with Plasmodium falciparum was 0.214 mg/L (≈ 0.544 µM); in data set [2] it was 2.97 mg/L (≈ 7.55 µM); with Trypanosoma cruzi, 39.9 mg/L (≈ 101 µM).

Regarding `COc1cc(O)c2c(c1-c1ccc(OC)c3c(OC)cc(C)cc13)C[C@@H](C)N(C)[C@@H]2C` [ANCISTROCONGOLINE B], the IC50 at 72 h in data set [1] turned out to be 33.4 mg/L (≈ 79.2 µM). The IC50 came to 0.158 mg/L (≈ 0.375 µM) with Plasmodium falciparum, 2.54 mg/L (≈ 6.03 µM) in data set [2], 18.8 mg/L (≈ 44.6 µM) in the data set on Leishmania donovani and 17.4 mg/L (≈ 41.3 µM) in the data set with Trypanosoma cruzi.

On to `COc1cc(O)c(-c2ccc(OC)c3c(OC)cc(C)cc23)c2c1[C@@H](C)N(C)[C@H](C)C2` [ANCISTROCONGOLINE C], for which the IC50 at 72 h in data set [1] was not below 90 mg/L. Also, the IC50 in the data set with Plasmodium falciparum was 3 mg/L (≈ 7.12 µM); in data set [2], 15.9 mg/L (≈ 37.7 µM); with Leishmania donovani, 19.3 mg/L (≈ 45.8 µM); in the data set with Trypanosoma cruzi, not below 90 mg/L.

On to `COc1c(-c2c(C)cc(OC)c3c(OC)cccc23)c(O)cc2c1[C@@H](C)N[C@H](C)C2` [ANCISTROCONGOLINE D], for which the IC50 at 72 h in data set [1] was 27.7 mg/L (≈ 68 µM). Moreover, the IC50 with Plasmodium falciparum was 1.98 mg/L (≈ 4.87 µM); in data set [2] it was 5.86 mg/L (≈ 14.4 µM); with Leishmania donovani it was more than 30 mg/L; with Trypanosoma cruzi, 30.1 mg/L (≈ 73.9 µM).

With `C[C@@H]1CC[C@H]2[C@@H](C)C(=O)O[C@@H]3O[C@@]4(C)CC[C@@H]1[C@]32OO4` [ARTEMISININ], in the data set with Plasmodium falciparum, the IC50 turned out to be 0.001 mg/L (≈ 0.00354 µM).

`O=C(Cn1ccnc1[N+](=O)[O-])NCc1ccccc1` [BENZNIDAZOLE] registered an IC50 in the data set on Trypanosoma cruzi of 0.382 mg/L (≈ 1.47 µM).

Consider `COc1cc(C)cc2c(-c3c(O)cc(O)c4c3C[C@@H](C)N[C@@H]4C)ccc(O)c12` [KORUPENSAMINE A], for which, in data set [1], the IC50 at 72 h came to 38 mg/L (≈ 100 µM). Further, the IC50 in the data set on Plasmodium falciparum came to 0.164 mg/L (≈ 0.432 µM); in data set [2], 1.87 mg/L (≈ 4.93 µM); in the data set on Leishmania donovani, 25.1 mg/L (≈ 66.1 µM); with Trypanosoma cruzi, 14.5 mg/L (≈ 38.2 µM).
